Bioassay records deposited in PubChem BioAssay by Broad Institute.
E-sel inducer = E-selectin induction in HUVECs, primary screen, imaging, HUVEC, immunofluorescence imaging, single point. P16581. hit rate 0.37% among 260,000. activation, % at 7.58 µM. normalized: neutral wells 0, TNF-alpha wells 100;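 active = mean E-selectin-positive cell signal at least 10% of the positive control, reached in at least 60% of replicates, without over 20% cell loss; inconclusive = no rule given, readout overlaps actives, possibly toxicity-flagged; inactive = the rest, including those meeting only one limit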
Target sequence (P16581 whole entry, looked up): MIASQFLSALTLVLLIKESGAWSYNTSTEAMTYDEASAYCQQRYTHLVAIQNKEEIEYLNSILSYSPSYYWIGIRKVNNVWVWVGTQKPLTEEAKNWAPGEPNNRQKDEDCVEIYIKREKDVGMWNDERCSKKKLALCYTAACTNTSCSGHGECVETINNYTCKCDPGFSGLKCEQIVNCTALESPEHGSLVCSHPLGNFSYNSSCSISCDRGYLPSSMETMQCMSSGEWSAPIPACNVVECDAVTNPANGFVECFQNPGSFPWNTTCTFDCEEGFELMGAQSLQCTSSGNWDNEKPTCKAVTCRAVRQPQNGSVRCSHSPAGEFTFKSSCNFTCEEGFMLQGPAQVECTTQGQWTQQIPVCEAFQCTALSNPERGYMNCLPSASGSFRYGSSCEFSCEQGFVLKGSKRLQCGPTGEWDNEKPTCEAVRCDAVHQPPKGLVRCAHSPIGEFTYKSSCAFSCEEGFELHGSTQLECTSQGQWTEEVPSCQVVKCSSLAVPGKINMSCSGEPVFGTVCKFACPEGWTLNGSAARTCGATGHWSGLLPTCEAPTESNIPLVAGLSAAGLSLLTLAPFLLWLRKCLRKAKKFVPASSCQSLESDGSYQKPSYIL
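material = human umbilical vein endothelial cells (HUVEC), E-selectin induction | quantity = 3,000 cells/well | medium = EGM-2 growth medium on 0.1% gelatin-coated wells | technique = immunofluorescence imaging | read-out basis = % PE-positive cells | control set = TNF-alpha positive control, DMSO neutral control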
DENV2 CPE rescue = inhibitors of DENV2 cytopathic effect, primary screen, cell-based, plate reader, single concentration; hit rate 1.7% among 350,000; AID 651640, 2012; DENV2-infected cells, cytopathic effect rescue; CPE inhibition, % at 9.99 µM; in the data active = CPE inhibition above about 20%, passing the limit was not always enough; inconclusive = no clear call, values can overlap the other calls; tested in BHK-21 cells
S100A4 MyoIIA = inhibitors of S100A4-myosin IIA peptide binding, primary screen, biochemical, fluorescence polarization, TAMRA-MyoIIA peptide; Protein S100-A4 (Homo sapiens), P26447; inhibition, % at 10.7 µM; hit rate 0.14% among 360,000; AID 652163, 2013;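 active = mean inhibition of at least 70% across replicates, with every replicate also reaching that level; inconclusive = mean inhibition reaches 70% but some replicates fall short; inactive = mean inhibition below 70%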
Target sequence (P26447 whole entry, looked up): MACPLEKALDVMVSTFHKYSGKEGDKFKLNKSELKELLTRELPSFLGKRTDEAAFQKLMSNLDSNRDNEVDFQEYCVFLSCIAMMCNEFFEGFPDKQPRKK
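Material: human S100A4 monomer with TAMRA-labelled myosin IIA peptide; buffer or medium: HEPES pH 7.2 with CaCl2, KCl, NaCl, DTT, Triton; compound dosing: one concentration per compound; schedule: 5 min incubation before reading; benchmarks: neutral control DMSO, positive control TFP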
XiGFP reactiv = activators of inactive X chromosome reactivation, primary screen, imaging, XiGFP fibroblasts, GFP high-content imaging, set 2; hit rate 0.055% among 360,000; AID 743238, 2013; activation, % at 7.58 µM; XiGFP mouse fibroblasts, % GFP-positive cells imaging, 3 d; cells co-treated with 5-aza-dC sensitizer; scaled so ellipticine positive control = 100%;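 active = mean normalized replicate activation at least 10% and every replicate at or above 10%; inconclusive = only one of the two criteria met; inactive = mean below 10% and not all replicates reach 10%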
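System: 68-5-11 XiGFP fibroblast line; Timing: 3 days compound exposure; Compound dosing: one concentration, pinned; Benchmarks: positive control ellipticine, 6 µM final; Buffer or medium: DMEM containing 5-aza-dC.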
Each line names hits and unclear results; the compound was inactive in the other large screens. Rows were chosen to be rich in hits. Some 2% of all compounds tested hit in one or more screens of this group.

Cc1cc(C(=O)N[C@@H](c2ccccc2)[C@]2(C)C[C@H]2[C@@H](C)C(=O)Nc2ccc3ccccc3c2)no1	DENV2 CPE rescue 76.6
CCc1sc(C(=O)NNC(=O)CNC(=O)c2ccccc2F)cc1C	none (no result: E-sel inducer)
NC(=O)CSc1nnc(SCc2ccc(F)cc2)s1	E-sel inducer 27.2
C[n+]1c(-c2ccccc2)cc2c(=Cc3ccc([N+](=O)[O-])cc3)c3ccccc3n21	E-sel inducer 122
O=C(C[C@H]1CC[C@H]2[C@@H](COC[C@H](O)CN2C(=O)Nc2ccccc2)O1)NCCc1ccncc1	DENV2 CPE rescue 53
Cc1ccccc1-c1ccc([C@@H]2[C@@H](CO)N3CCCCN(CC4CC4)C[C@H]23)cc1	DENV2 CPE rescue 52.2
O=C(Cc1ccccc1)N/N=C/c1ccc2c(c1)OCO2	none (no result: E-sel inducer)
COc1ccc(C#Cc2ccc([C@@H]3[C@@H](CO)N4C(=O)CN(C(=O)c5ccncc5)C[C@@H]34)cc2)cc1	DENV2 CPE rescue 37.8
CCOC(=O)N1CCN(C(=O)C2CCCN(S(=O)(=O)c3cccnc3)C2)CC1 (stereo not drawn)	none
C[C@H](NC(=O)C[C@@H]1C[C@H]2c3cc(NC(=O)Nc4ccc(C(F)(F)F)cc4)ccc3O[C@H]2[C@H](CO)O1)c1ccccc1	none
CCC(=O)NCCc1nc2ccccc2n1CC(=O)c1ccccc1	DENV2 CPE rescue 76.3
COc1ccc(C(N)c2csc(Nc3cc(Oc4ccccc4)ncn3)n2)cc1 (stereo not drawn)	DENV2 CPE rescue 53
CNC(=O)C[C@@H]1CC[C@H]2[C@@H](COc3ccc(NC(=O)Nc4ccc(F)c(F)c4)cc3C(=O)N2C)O1	none
C[C@@H]1CCCCO[C@@H](CN(C)S(=O)(=O)c2cn(C)cn2)[C@H](C)CN([C@@H](C)CO)C(=O)c2cc(NC(=O)C3CCCCC3)ccc2O1	S100A4 MyoIIA 115.7
O=C(O)c1ccc(S(=O)(=O)c2ccc3c(c2)C(=O)N(NC(=O)c2ccccc2)C3=O)cc1	none (no result: E-sel inducer)
COc1cccc(-c2ccc(C3[C@H]4CNC[C@@H]3N4S(=O)(=O)c3cn(C)cn3)cc2)c1 (stereo partly drawn)	none
CCCCC1=CC2=C(c3ccco3)C(=O)C(C)(OC(=O)c3ccc(OC)cc3)C(=O)C2=CN1CC1CC1 (stereo not drawn)	none
O=C(NC(O)C(=O)c1ccccc1)c1cccs1 (stereo not drawn)	none (no result: E-sel inducer)
C[C@H](CO)N1C[C@H](C)[C@@H](CN(C)C(=O)Nc2cccc3ccccc23)Oc2c(cccc2N(C)C)C1=O	DENV2 CPE rescue 21.4
O=C(c1ccccn1)N1CC2(C1)[C@@H](c1ccccc1)[C@@H](CO)N2C(=O)CC1CC1	DENV2 CPE rescue 34.6
C[C@H]1CN([C@@H](C)CO)C(=O)CCCn2cc(nn2)CO[C@@H]1CN(C)Cc1cccc(C(=O)O)c1	DENV2 CPE rescue 23.9
O=S(=O)(c1ccccc1)N1CN(c2ccc(F)cc2F)c2nc3ccccc3nc21	none
Cc1ccccc1S(=O)(=O)NCC[C@H]1CC[C@@H](NS(=O)(=O)c2ccccc2C)[C@@H](CO)O1	none
Cc1noc(C)c1NC(=O)Nc1ccc2c(c1)C(=O)N([C@@H](C)CO)C[C@H](C)[C@@H](CN(C)C(=O)CCCN(C)C)OCCCC[C@@H](C)O2	DENV2 CPE rescue 86
O=C(c1cccc(F)c1)N1C[C@@H]2[C@H](c3ccccc31)[C@H](CO)N2C(=O)C1CC1	DENV2 CPE rescue 32
COc1ccc(S(=O)(=O)N(C)C[C@@H]2Oc3c(NS(=O)(=O)c4cccs4)cccc3C(=O)N([C@@H](C)CO)C[C@@H]2C)cc1	none
O=C(N/N=C\c1cn[nH]c1-c1ccccc1)c1ccc([N+](=O)[O-])cc1	none (no result: DENV2 CPE rescue, S100A4 MyoIIA)
O=C(O)CN1C(=O)/C(=C\c2cc(Br)ccc2OCc2ccc(Cl)cc2)SC1=S	E-sel inducer 49.3, DENV2 CPE rescue inconclusive
CNC(=O)C[C@H]1CC[C@H]2[C@@H](COc3ccc(NC(=O)Nc4cc(C)cc(C)c4)cc3C(=O)N2C)O1	none (no result: DENV2 CPE rescue, S100A4 MyoIIA)
COc1ccccc1-c1nnc(NC(=O)CSc2nncn2C)s1	E-sel inducer 36.7
CC(C)NC(=O)Nc1ccc2c(c1)C(=O)N([C@@H](C)CO)C[C@@H](C)[C@H](CN(C)Cc1ccc(C(=O)O)cc1)OCCCC[C@@H](C)O2	DENV2 CPE rescue 21.5
C[C@H](NC(=O)C[C@@H]1C=C[C@@H](NC(=O)C2CCC2)[C@H](CO)O1)c1ccccc1	none
Cc1noc(C)c1S(=O)(=O)Nc1ccc2c(c1)CC(=O)N([C@H](C)CO)C[C@H](C)[C@@H](CN(C)Cc1ccc(C(=O)Nc3ccccc3N)cc1)O2	DENV2 CPE rescue 39.9 (no result: E-sel inducer)
C[C@H](CO)N1C[C@H](C)[C@H](CN(C)C(=O)c2ccc3c(c2)OCO3)Oc2cc(-c3ccccc3)ccc2S1(=O)=O	E-sel inducer 108
C[C@@H]1CN([C@@H](C)CO)C(=O)Cc2cc(NS(=O)(=O)c3ccc(Cl)cc3)ccc2O[C@@H]1CN(C)Cc1ccc(C(=O)Nc2ccccc2N)cc1	none
CO[C@H]1CN(C)C(=O)c2cc(NC(=O)CC(F)(F)F)ccc2OC[C@H](C)N(S(=O)(=O)c2cn(C)cn2)C[C@@H]1C	none
C[C@H](CO)N1C[C@H](C)[C@@H](CN(C)C(=O)CN(C)C)Oc2cc(Br)ccc2S1(=O)=O	DENV2 CPE rescue 33
O=C(c1ccccc1)N1CC(=O)N2[C@H](CO)[C@@H](c3ccc(C#Cc4ccccc4)cc3)[C@@H]2C1	DENV2 CPE rescue 20.8
Cn1c(SCC(=O)Nc2ccccc2O)nnc1-c1ccco1	none
COc1ccc(OC)c(-c2nnc3n2N=C(c2ccc(OC)c(OC)c2)CS3)c1	DENV2 CPE rescue 31.3
O=C(c1ccc(NC2=NC3CS(=O)(=O)CC3S2)cc1)N1CCN(c2ccccc2)CC1 (stereo not drawn)	none
C/C=C/c1ccc([C@@H]2[C@H](CO)N(C(=O)c3cnccn3)C23CN(C(=O)C2CCC2)C3)cc1	none
C[C@@H]1CN([C@H](C)CO)C(=O)c2cc(NS(=O)(=O)c3ccccc3)ccc2O[C@@H](C)CCCCO[C@H]1CN(C)Cc1ccncc1	none (no result: E-sel inducer)
Cc1noc(C)c1NC(=O)N(C)C[C@@H]1OCCCC[C@H](C)Oc2ccc(NS(=O)(=O)c3cccs3)cc2C(=O)N([C@@H](C)CO)C[C@H]1C	DENV2 CPE rescue 22.5
O=C(CCN1CCOCC1)N/N=C/c1cc([N+](=O)[O-])ccc1OC(F)F	DENV2 CPE rescue 21.5 (no result: E-sel inducer)
CN(CCO)c1cc(N(C)CCO)c([N+](=O)[O-])cc1[N+](=O)[O-]	none (no result: E-sel inducer)
CCc1c(C)c2ccc(OC(C)C(=O)NC(Cc3c[nH]c4ccc(O)cc34)C(=O)O)c(C)c2oc1=O (stereo not drawn)	none (no result: E-sel inducer, XiGFP reactiv)
OC[C@@H]1CC[C@@H]2O[C@H](CCc3ccc(-c4ccc(F)cc4)cc3)[C@@H](n3cc(C4CC4)nn3)C[C@@H]2O1	none (no result: E-sel inducer, XiGFP reactiv)
O=C(NCCc1ccccc1)c1[nH]c(C(F)(F)F)nc1-c1ccccc1	none
O=C(COC(=O)Cc1ccc(Cl)cc1Cl)NCCC1=CCCCC1	none
Cc1ccc(-c2cc(C(=O)N3CCCc4ccccc43)no2)cc1	none
C[C@H](NC(=O)C[C@@H]1C[C@@H]2c3cc(NC(=O)Nc4ccc(C(F)(F)F)cc4)ccc3O[C@@H]2[C@@H](CO)O1)c1ccccc1	S100A4 MyoIIA 85.4
C[C@H]1CN([C@@H](C)CO)C(=O)c2cc(N(C)C)ccc2O[C@@H]1CN(C)C(=O)Nc1cccc2ccccc12	none
C/C=C/c1ccc([C@@H]2[C@H](CO)N(C(=O)c3cnccn3)C23CN(C(=O)C2CC2)C3)cc1	DENV2 CPE rescue 23.6
O=C(C[C@@H]1CC[C@H]2[C@@H](COC[C@H](O)CN2C(=O)c2ccncc2)O1)NC1Cc2ccccc2C1	DENV2 CPE rescue 30.0
CCCN1CCC(=O)N([C@H](CSc2ccccc2)Cc2ccccc2)CC1	DENV2 CPE rescue 49
COc1ccc(S(=O)(=O)Nc2ccc3c(c2)C(=O)N([C@H](C)CO)C[C@@H](C)[C@H](CN(C)S(=O)(=O)c2ccc(C)cc2)OCCCC[C@H](C)O3)cc1	none (no result: E-sel inducer)
